High-throughput results: PubChem, Broad Institute
S100A4 inh HTS = inhibitors of S100A4-myosin IIA peptide binding, primary screen, biochemical, fluorescence polarization, TAMRA-MyoIIA peptide; 360,000 compounds, 0.14% hits; inhibition, % at 10.7 µM; Protein S100-A4 (Homo sapiens), P26447;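 active means mean inhibition of at least 70% across replicates, with every replicate also reaching that level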
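Material: S100A4 monomer protein / Buffer or medium: 50 mM HEPES pH 7.2, 10 mM CaCl2, 100 mM KCl / Times: 5 min incubation before reading / Benchmarks: neutral control DMSO, positive control TFP / Reagent: labelled myosin peptide probe, 5 nM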
ERAP1 inh = human ERAP1 aminopeptidase inhibitors, primary screen, biochemical, single point, plate reader | Endoplasmic reticulum aminopeptidase 1 (Homo sapiens), Q9NZ08 | recombinant ERAP1, Leu-AMC fluorescence, 60 min | inhibition, % at 10.7 µM | 340,000 compounds, 0.15% hits | AID 652197, 2013;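 active means mean replicate inhibition of at least 30%, or all replicates individually reaching that 30% level; inactive means mean below 30% and not every replicate reaching it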
Target sequence (Q9NZ08 whole entry, looked up): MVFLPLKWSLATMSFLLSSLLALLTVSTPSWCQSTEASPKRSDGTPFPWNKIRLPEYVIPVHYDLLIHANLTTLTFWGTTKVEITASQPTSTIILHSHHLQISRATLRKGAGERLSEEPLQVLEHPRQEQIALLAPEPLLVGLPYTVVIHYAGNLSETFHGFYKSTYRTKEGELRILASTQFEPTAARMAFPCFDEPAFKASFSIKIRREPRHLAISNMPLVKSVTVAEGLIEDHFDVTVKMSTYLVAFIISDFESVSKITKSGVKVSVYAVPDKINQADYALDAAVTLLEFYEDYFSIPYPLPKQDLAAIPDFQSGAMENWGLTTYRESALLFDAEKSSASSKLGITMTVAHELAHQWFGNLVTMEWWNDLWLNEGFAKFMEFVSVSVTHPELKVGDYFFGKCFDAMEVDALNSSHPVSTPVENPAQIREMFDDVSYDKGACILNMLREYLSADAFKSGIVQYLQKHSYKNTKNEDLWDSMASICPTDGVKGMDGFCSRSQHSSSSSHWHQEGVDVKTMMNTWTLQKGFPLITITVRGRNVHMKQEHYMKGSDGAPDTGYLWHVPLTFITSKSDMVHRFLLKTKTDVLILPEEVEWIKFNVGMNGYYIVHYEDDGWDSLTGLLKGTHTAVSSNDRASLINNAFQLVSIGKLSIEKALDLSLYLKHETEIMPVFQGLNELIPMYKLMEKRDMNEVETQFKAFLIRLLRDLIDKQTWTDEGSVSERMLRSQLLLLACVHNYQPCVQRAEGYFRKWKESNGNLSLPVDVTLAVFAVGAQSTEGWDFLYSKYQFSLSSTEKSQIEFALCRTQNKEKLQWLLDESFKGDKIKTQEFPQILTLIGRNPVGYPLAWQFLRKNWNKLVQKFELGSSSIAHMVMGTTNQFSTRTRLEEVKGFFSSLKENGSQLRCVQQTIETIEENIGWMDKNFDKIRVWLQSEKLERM
MLL AF4-AF9 inh = inhibitors of AF4 peptide binding to AF9, primary screen, biochemical, AlphaScreen, biotin-AF4 peptide, FLAG-AF9, single point; inhibition, % at 10 µM; 350,000 compounds, 0.47% hits; Protein AF-9 (Homo sapiens), P42568;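 active means every replicate reaching a set inhibition limit, whatever the replicate mean, cut at about 25% in these data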
RAD52 inh = RAD52 DNA annealing inhibitors, primary screen, biochemical, FRET, single point, set 2; 360,000 compounds, 0.46% hits; recombinant RAD52 DNA annealing, FRET fluorescence; DNA repair protein RAD52 homolog (Homo sapiens), P43351; AID 651710, 2012; inhibition, % at 18.7 µM;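 active means every replicate showing at least 50% inhibition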
GSIS activator = GLuc luminescence reporter in INS-1E cells, primary screen for activators of glucose-dependent secretion of insulin; AID 743287, 2014; 370,000 compounds, 0.61% hits; INS-1E GLuc reporter insulin secretion, 2-3 h; activation, % at 16.6 µM;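 active means lowest replicate activation of at least 40%, so every replicate reaches that level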
Each line names hits and unclear results; the compound was inactive in the other large screens. Rows were chosen to be rich in hits. Some 1.5% of all compounds tested hit in one or more screens of this group.

C/C(=N\Nc1ccc([N+](=O)[O-])cc1[N+](=O)[O-])C(C)C(C)C (stereo not given)	MLL AF4-AF9 inh 26.0
Cc1cc(C)c2sc(N(CCCN(C)C)C(=O)c3ccc(S(=O)(=O)N(C)Cc4ccccc4)cc3)nc2c1	none
Cn1cccc1/C=C1\SC(=Nc2cccc(O)c2)NC1=O	MLL AF4-AF9 inh 25
O=C(NCC(=O)N1CCCC(C(F)(F)F)C1)c1cccs1 (stereo not given)	MLL AF4-AF9 inh 32.5
COC(=O)c1ccc(CN2CC(=O)N3[C@H](CO)[C@H](c4ccc(-c5ccccc5)cc4)[C@@H]3C2)cc1	none (no result: S100A4 inh HTS, ERAP1 inh, MLL AF4-AF9 inh, RAD52 inh)
CC(C)Oc1cccc(C(=O)C2CCCN(C(=O)CCc3cnn(C)c3)C2)c1 (stereo not given)	GSIS activator 54.7
C[C@@H]1CCCCO[C@H](CN(C)C(=O)Cc2ccccc2)[C@@H](C)CN([C@@H](C)CO)C(=O)c2cc(NC(=O)Nc3ccc4c(c3)OCO4)ccc2O1	none
Cc1cc(NC(=O)CCCS(=O)(=O)c2nc(-c3cccs3)cc(C(F)(F)F)n2)no1	none (no result: MLL AF4-AF9 inh)
COc1ccc(N=Nc2c(C)[nH]c3ccccc23)cc1	MLL AF4-AF9 inh 25.9 (no result: ERAP1 inh)
O=C(NCC1CC1)[C@H]1[C@H](CO)[C@H]2Cn3c(ccc(-c4ccccc4F)c3=O)[C@@H]1N2Cc1cccnc1	none
Clc1ccc(-c2csc(=Nc3cccnc3)n2CCCn2ccnc2)cc1Cl	MLL AF4-AF9 inh 46.6 (no result: GSIS activator)
COc1ccc(NC(=O)Nc2ccc3c(c2)CC(=O)N([C@H](C)CO)C[C@H](C)[C@@H](CN(C)Cc2ccc(Cl)c(Cl)c2)O3)cc1	none (no result: S100A4 inh HTS, ERAP1 inh, MLL AF4-AF9 inh, RAD52 inh)
Cc1ccc(S(=O)(=O)Nc2ccc3c(c2)C(=O)N([C@H](C)CO)C[C@@H](C)[C@H](CN(C)S(C)(=O)=O)OCCCC[C@@H](C)O3)cc1	S100A4 inh HTS 125
COc1ccc2c3c([nH]c2c1)[C@H](CO)N(C(=O)c1ccccc1)CC31CCN(C(=O)Nc2cccc(F)c2)CC1	none (no result: S100A4 inh HTS, ERAP1 inh, RAD52 inh)
O=C(O)CCC(=O)NCCn1c(-c2ccccc2)csc1=Nc1ccccc1	none
CCN=C1S/C(=C\c2sccc2C)C(=O)N1CC	GSIS activator 63.5
COc1cccc(NC(=O)Nc2ccc3c(c2)C(=O)N(C)C[C@@H](OC)[C@@H](C)CN(C)[C@@H](C)CO3)c1	RAD52 inh 88 (no result: GSIS activator)
COc1ccc2c3c([nH]c2c1)[C@H](CO)N(C)CC31CCN(C(=O)NC(C)C)CC1	none (no result: S100A4 inh HTS, ERAP1 inh, MLL AF4-AF9 inh, RAD52 inh)
COCC(=O)N1CCC2(CC1)CN(S(C)(=O)=O)[C@@H](CO)c1c2c2ccc(OC)cc2n1C	none (no result: S100A4 inh HTS, ERAP1 inh, MLL AF4-AF9 inh, RAD52 inh)
CN1CCN(c2ccc(NC(=O)c3sc4ccccc4c3Cl)cc2)CC1	none
Cc1ccccc1OCc1nnc(SCC(=O)Nc2ccc3c(c2)oc2ccccc23)n1C	GSIS activator 131 (no result: S100A4 inh HTS, ERAP1 inh, MLL AF4-AF9 inh, RAD52 inh)
COc1ccc(-c2ccc(-c3noc(-c4ccccc4)n3)c(OC)n2)cc1	none
CCN1Cc2cc(C(=O)NCCN3CCCC3)nc(-c3cccc(C4=CCCC4)c3)c2[C@H]1CCO	none (no result: S100A4 inh HTS, ERAP1 inh, MLL AF4-AF9 inh, RAD52 inh)
Cc1ccc(-c2csc3nc4c5ccccc5c(NCCCN(C)C)nn4c(=O)c23)cc1	RAD52 inh 97
COc1ccc2c3c(n(C)c2c1)[C@@H](CO)N(C(C)=O)CC31CN(Cc2ccc(Cl)cc2)C1	none
CCn1c(C)[n+](CC)c2ccc(S(=O)(=O)NC)cc21	ERAP1 inh 59
CCCN(CCC)C1Sc2ccc(C(=O)OC)cc2NC1=O (stereo not given)	none (no result: S100A4 inh HTS, ERAP1 inh, MLL AF4-AF9 inh, RAD52 inh)
COc1cccc(C#Cc2ccc([C@H]3[C@H]4CN(C(=O)Cc5cccnc5)CC(=O)N4[C@H]3CO)cc2)c1	none
CCC(=O)N1CC2(CN(Cc3ccc(Cl)cc3)C2)c2c(n(C)c3cc(OC)ccc23)[C@@H]1CO	MLL AF4-AF9 inh 38.3
CC(C)NC(=O)N(C)C[C@@H]1Oc2cc(-c3ccncc3)ccc2S(=O)(=O)N([C@H](C)CO)C[C@H]1C	S100A4 inh HTS 160
Clc1ccc(-c2ccnc(Oc3ccc4ccccc4c3)n2)cc1	GSIS activator 114 (no result: S100A4 inh HTS, ERAP1 inh, MLL AF4-AF9 inh, RAD52 inh)
